Results reported in publication PMC8935478 (Journal of medicinal chemistry, 2021).

What was measured:
MV4;11 = assay: Cell growth inhibition, CellTiter-Glo; assay type: cell-based, human
MOLM-13 = assay: Cell growth inhibition, CellTiter-Glo; assay type: cell-based
[1] = tested on: HOXA9 mRNA in MV4;11 cells; assay: qRT-PCR gene expression in MV4; assay type: cell-based, human; details: 24h of treatment
Summary of the method: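 Total RNA from in vitro-grown cells isolated with RNeasy. cDNA made with a High-Capacity reverse transcription kit. TaqMan gene expression assays with gene-specific primers amplified HOXA9, MEIS1, ITGAM, GAPDH and HPRT1. Relative transcript levels calculated by the comparative Ct method.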

[2] = tested on: MV4;11 subcutaneous tumors; assay: MV4; assay type: in vivo, mice; details: 100 mg/kg daily for 26 days, oral gavage; 157 mm^3 at the beginning of the treatment
Summary of the method: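 Female C.B-17 SCID mice (5–6 weeks) implanted sc in the right flank with 5×10^6 MV4;11 cells in 1:1 Matrigel. Randomized once tumors reached the target volume. Dosed once daily by oral gavage at 10 ml/kg; vehicle 0.5% MC (400cP) + 0.2% Tween 80 (w/w). Body weight recorded daily. Calipers three times weekly; volume = 0.5×W×W×L; mean ± SEM. Regrowth followed to day 45 after treatment start.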

## CCC(=O)N1C[C@@H]2C[C@H]1CN2S(=O)(=O)c1ccc(N2CC(CN3CCC([C@@](CN4CCC4)(c4cccc(F)c4)[C@H]4CCC[C@@H]4NC(=O)OC)CC3)(OC)C2)cc1 [Compound 26, Methyl ((1S,2R)-2-(2-(azetidin-1-yl)-1-(3-fluorophenyl)-1-(1-((3-methoxy-1-(4-(((1S,4S)-5-propionyl-2,5-diazabicyclo[2.2.1]heptan-2-yl)sulfonyl)phenyl)azetidin-3-yl)methyl)piperidin-4-yl)ethyl)cyclopentyl)carbamate]
MV4;11; MV4;11
  Times less potent than 24 in inhibition of cell growth: > 10 times
MOLM-13; MOLM-13
  Times less potent than 24 in inhibition of cell growth: > 10 times

## C=CC(=O)N1CC(S(=O)(=O)c2ccc(N3CC(CN4CCC([C@@](CN5CCC5)(c5cccc(F)c5)[C@H]5CCC[C@@H]5NC(=O)OC)CC4)(OC)C3)cc2)C1 [Compound 20, Methyl ((1S,2R)-2-(1-(1-((1-(4-((1-acryloylazetidin-3-yl)sulfonyl)phenyl)-3-methoxyazetidin-3-yl)methyl)piperidin-4-yl)-2-(azetidin-1-yl)-1-(3-fluorophenyl)ethyl)cyclopentyl)carbamate]
MV4;11; MV4;11, ratio of IC50
  Fold less potent than compound 19 in inhibiting growth: 49 fold
MOLM-13; MOLM-13, ratio of IC50
  Fold less potent than compound 19 in inhibiting growth: 8 fold

## C=CC(=O)N1CCC[C@@H](S(=O)(=O)c2ccc(N3CC(CN4CCC([C@@](CN5CCC5)(c5cccc(F)c5)[C@H]5CCC[C@@H]5NC(=O)OC)CC4)(OC)C3)cc2)C1 [Compound 23, Methyl ((1S,2R)-2-(1-(1-((1-(4-(((R)-1-acryloylpiperidin-3-yl)sulfonyl)phenyl)-3-methoxy-azetidin-3-yl)methyl)piperidin-4-yl)-2-(azetidin-1-yl)-1-(3-fluorophenyl)ethyl)cyclopentyl)-carbamate]
MV4;11; MV4;11
  Times more potent than compound 21: 2 times
MOLM-13; MOLM-13
  Times more potent than compound 21: 2 times

## C=CC(=O)N1C[C@@H]2C[C@H]1CN2S(=O)(=O)c1ccc(N2CC(CN3CCC([C@@](CN4CCC4)(c4cccc(F)c4)[C@H]4CCC[C@@H]4NC(=O)OC)CC3)(OC)C2)cc1 [Compound 24, Methyl ((1S,2R)-2-(1-(1-((1-(4-(((1S,4S)-5-acryloyl-2,5-diazabicyclo[2.2.1]heptan-2-yl)-sulfonyl)phenyl)-3-methoxyazetidin-3-yl)methyl)piperidin-4-yl)-2-(azetidin-1-yl)-1-(3-fluoro-phenyl)ethyl)cyclopentyl)carbamate]
[1]
  Concentration as low as which HOXA9 gene expression is effectively modulated: 10 nM
MV4;11; MV4;11
  Fold more potent than compound 20: 8–10 fold
MV4;11; MV4;11, ratio of IC50
  Fold more potent than stereoisomer compound 25: 40 fold
MOLM-13; MOLM-13
  Fold more potent than compound 20: 8–10 fold
MOLM-13; MOLM-13, ratio of IC50
  Fold more potent than stereoisomer compound 25: 9 fold
[2]
  Average tumor volume on day 26 of the treatment: 106 mm^3

## COC(=O)N[C@H]1CCC[C@@H]1[C@](CN1CCC1)(c1cccc(F)c1)C1CCN(CC2(OC)CN(c3ccc(S(=O)(=O)C4CN(C(=O)/C=C/CN(C)C)C4)cc3)C2)CC1 [Compound 19, Methyl ((1S,2R)-2-(2-(azetidin-1-yl)-1-(1-((1-(4-((1-((E)-4-(dimethylamino)but-2-enoyl)-azetidin-3-yl)sulfonyl)phenyl)-3-methoxyazetidin-3-yl)methyl)piperidin-4-yl)-1-(3-fluorophenyl)ethyl)cyclopentyl)carbamate]
MV4;11; MV4;11, ratio of IC50
  Fold more potent than compound 17 in inhibiting proliferation: 72 fold
MOLM-13; MOLM-13, ratio of IC50
  Fold more potent than compound 17 in inhibiting proliferation: 9 fold

## C=CC(=O)N1CCC[C@H](S(=O)(=O)c2ccc(N3CC(CN4CCC([C@@](CN5CCC5)(c5cccc(F)c5)[C@H]5CCC[C@@H]5NC(=O)OC)CC4)(OC)C3)cc2)C1 [Compound 22, Methyl ((1S,2R)-2-(1-(1-((1-(4-(((S)-1-acryloylpiperidin-3-yl)sulfonyl)phenyl)-3-methoxy-azetidin-3-yl)methyl)piperidin-4-yl)-2-(azetidin-1-yl)-1-(3-fluorophenyl)ethyl)-cyclopentyl)carbamate]
MV4;11; MV4;11
  Times more potent than compound 21: 2 times
MOLM-13; MOLM-13
  Times more potent than compound 21: 2 times
